A short description of the data set: Population PK analysis of venetoclax in AML patients. Format: in vivo. In outline: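 Plasma PK data were pooled from five studies: 771 R/R or treatment-naïve AML patients given ≥1 dose, with daily ramp-up to 400–1200 mg QD. Fitted by nonlinear mixed-effects modelling (FOCE-INT), using a prior CLL/SLL/NHL/healthy-volunteer model as informative priors. Race, azacitidine, decitabine and LDAC were tested stepwise (forward α=0.01, backward α=0.001) as multiplicative factors on CL/F, Vd/F and bioavailability. Validated by pcVPC (500 replicates); AUCss was taken from the planned dose.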

Consider `CC1(C)CCC(CN2CCN(c3ccc(C(=O)NS(=O)(=O)c4ccc(NCC5CCOCC5)c([N+](=O)[O-])c4)c(Oc4cnc5[nH]ccc5c4)c3)CC2)=C(c2ccc(Cl)cc2)C1` [Venetoclax], for which the “Median exposure (AUCss) at 400 mg venetoclax” value runs as follows: (Asian patients) 1.85 µg·days/mL; (Non‐Asian patients) 1.11 µg·days/mL. Besides, the “higher relative bioavailability in Asian than non‐Asian patients” value (Asian vs non-Asian AML patients) worked out at 67%. In addition, the “effect of co-administration on venetoclax CL/F” value (P‐gp inhibitors, mild CYP3A inhibitors, azacitidine, decitabine, or LDAC) is given as “no effect”. The “increase of venetoclax Vd/F with azacitidine” value (azacitidine co-administration) turned out to be 24%. In addition, the “decrease of venetoclax CL/F by moderate CYP3A inhibitors” value (co-administered moderate CYP3A inhibitors) was 19%. Further, the “decrease of venetoclax CL/F by strong CYP3A inhibitors” value (co-administered strong CYP3A inhibitors) worked out at 83%. The “effect of covariates on venetoclax exposure” value (sex, mild to moderate hepatic impairment, mild to severe renal impairment, age, body weight) is listed as “did not appear to have any effect”.

The values are drawn from paper PMC9303465 (Hematological Oncology, 2022).
